Measured values from ChEMBL document CHEMBL3745670, “Synthesis and biological evaluation of novel lipoamino acid derivatives” (Bioorg Med Chem Lett, 2016).
Values after ≈ are worked out from the molar mass of the structure shown. Blank lines part the entries; values can stand above or below the molecule they belong to.

Tests used:
Micrococcus luteus [1] = test: Bactericidal activity against Micrococcus luteus MTCC 2470 after 24 hrs; format: functional; conditions: MTCC 2470, 24 h
How it was run: (§1)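 Minimum bactericidal concentration was determined on four Gram-positive strains, for the compounds active in the preliminary antibacterial screen.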

HepG2 = test: Cytotoxicity against human HepG2 cells by MTT assay; format: functional, cell-based
Pseudomonas aeruginosa = test: Antibacterial activity against Pseudomonas aeruginosa MTCC 2453 after 24 hrs by well diffusion assay; format: functional; conditions: MTCC 2453, 24 h
Micrococcus luteus [2] = test: Antibacterial activity against Micrococcus luteus MTCC 2470 after 24 hrs by well diffusion assay; format: functional; conditions: MTCC 2470, 24 h
Staphylococcus aureus [3] = test: Antibacterial activity against Staphylococcus aureus MTCC 96 after 24 hrs by well diffusion assay; format: functional; conditions: MTCC 96, 24 h
Bacillus subtilis [4] = test: Antibacterial activity against Bacillus subtilis MTCC 121 after 24 hrs by well diffusion assay; format: functional; conditions: MTCC 121, 24 h
Bacillus subtilis [5] = test: Bactericidal activity against Bacillus subtilis MTCC 121 after 24 hrs by well diffusion assay; format: functional; conditions: MTCC 121, 24 h; how it was run: as §1
Bacillus subtilis [6] = test: Antibiofilm activity against Bacillus subtilis MTCC 121 after 24 hrs by well diffusion assay by crystal violet staining based method; format: functional, organism-based; conditions: MTCC 121, 24 h
How it was run: (§2)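 Biofilm inhibition was tested on the four Gram-positive strains, using crystal violet staining.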

Candida albicans [7] = test: Antifungal activity against Candida albicans MTCC 3017 after 24 hrs by well diffusion assay; format: functional; conditions: MTCC 3017, 24 h
How it was run: (§3)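 Well diffusion screen against Candida and related fungal strains. Read-out is MIC in µg/mL, with miconazole as the reference drug.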

Escherichia coli = test: Antibacterial activity against Escherichia coli MTCC 739 after 24 hrs by well diffusion assay; format: functional; conditions: MTCC 739, 24 h
[8] = Cytotoxicity against human SKOV3 cells by MTT assay; format: functional, cell-based; conditions: SK-OV-3
Micrococcus luteus [9] = test: Antibiofilm activity against Micrococcus luteus MTCC 2470 after 24 hrs by crystal violet staining based method; format: functional, organism-based; conditions: MTCC 2470, 24 h; how it was run: as §2
Raoultella planticola = test: Antibacterial activity against Klebsiella planticola MTCC 530 after 24 hrs by well diffusion assay; format: functional; conditions: MTCC 530, 24 h
MDA-MB-231 = test: Cytotoxicity against human MDA-MB-231 cells by MTT assay; format: functional, cell-based
Staphylococcus aureus [10] = test: Antibacterial activity against Staphylococcus aureus MLS-16 MTCC 2940 after 24 hrs by well diffusion assay; format: functional; conditions: MLS-16 MTCC 2940, 24 h
[11] = Cytotoxicity against human DU145 cells by MTT assay; format: functional, cell-based; conditions: DU-145
Candida albicans [12] = test: Antifungal activity against Candida albicans MTCC 1637 after 24 hrs by well diffusion assay; format: functional; conditions: MTCC 1637, 24 h; how it was run: as §3
Candida parapsilosis [13] = test: Inhibition of ergosterol biosynthesis in Candida parapsilosis MTCC 1744 assessed as mean ergosterol content at 8 ug/ml after 20 hrs by spectrophotometric analysis (Rvb=1.62 +/- 0.08 ug/ml); format: functional
Pichia sporocuriosa = test: Antifungal activity against Issatchenkia hanoiensis MTCC 4755 after 24 hrs by well diffusion assay; format: functional; conditions: MTCC 4755, 24 h; how it was run: as §3
Pichia kudriavzevii = test: Antifungal activity against Pichia kudriavzevii MTCC 3020 after 24 hrs by well diffusion assay; format: functional; conditions: MTCC 3020, 24 h; how it was run: as §3
Candida albicans [14] = test: Antifungal activity against Candida albicans MTCC 4748 after 24 hrs by well diffusion assay; format: functional; conditions: MTCC 4748, 24 h; how it was run: as §3
Candida albicans [15] = test: Antifungal activity against Candida albicans MTCC 3018 after 24 hrs by well diffusion assay; format: functional; conditions: MTCC 3018, 24 h; how it was run: as §3
Candida albicans [16] = test: Antifungal activity against Candida albicans MTCC 227 after 24 hrs by well diffusion assay; format: functional; conditions: MTCC 227, 24 h; how it was run: as §3
Candida albicans [17] = test: Antifungal activity against Candida albicans MTCC 7315 after 24 hrs by well diffusion assay; format: functional; conditions: MTCC 7315, 24 h; how it was run: as §3
[Candida] aaseri = Antifungal activity against Candida aaseri MTCC 1962 after 24 hrs by well diffusion assay; format: functional; conditions: Yamadazyma aaseri, MTCC 1962, 24 h; how it was run: as §3
Candida parapsilosis [18] = test: Inhibition of ergosterol biosynthesis in Candida parapsilosis MTCC 1744 assessed as mean ergosterol content at 16 ug/ml after 20 hrs by spectrophotometric analysis (Rvb=1.62 +/- 0.08 ug/ml); format: functional
Candida albicans [19] = test: Antifungal activity against Candida albicans MTCC 3958 after 24 hrs by well diffusion assay; format: functional; conditions: MTCC 3958, 24 h; how it was run: as §3
Staphylococcus aureus [20] = test: Bactericidal activity against Staphylococcus aureus MTCC 96 after 24 hrs; format: functional; conditions: MTCC 96, 24 h; how it was run: as §1
Staphylococcus aureus [21] = test: Antibiofilm activity against Staphylococcus aureus MTCC 96 after 24 hrs by crystal violet staining based method; format: functional, organism-based; conditions: MTCC 96, 24 h; how it was run: as §2
Staphylococcus aureus [22] = test: Antibiofilm activity against Staphylococcus aureus MLS-16 MTCC 2940 after 24 hrs by crystal violet staining based method; format: functional, organism-based; conditions: MLS-16 MTCC 2940, 24 h; how it was run: as §2
Candida parapsilosis [23] = test: Antifungal activity against Candida parapsilosis MTCC 1744 after 24 hrs by well diffusion assay; format: functional; conditions: Lodderomyces parapsilosis, MTCC 1744, 24 h; how it was run: as §3
Candida albicans [24] = test: Antifungal activity against Candida albicans MTCC 854 after 24 hrs by well diffusion assay; format: functional; conditions: MTCC 854, 24 h; how it was run: as §3
Candida albicans [25] = test: Antifungal activity against Candida albicans MTCC 183 after 24 hrs by well diffusion assay; format: functional; conditions: MTCC 183, 24 h; how it was run: as §3
Nakaseomyces glabratus = test: Antifungal activity against Candida glabrata MTCC 3019 after 24 hrs by well diffusion assay; format: functional; conditions: MTCC 3019, 24 h; how it was run: as §3
Candida parapsilosis [26] = test: Inhibition of ergosterol biosynthesis in Candida parapsilosis MTCC 1744 assessed as mean ergosterol content at 2 ug/ml after 20 hrs by spectrophotometric analysis (Rvb=1.62 +/- 0.08 ug/ml); format: functional
Staphylococcus aureus [27] = test: Bactericidal activity against Staphylococcus aureus MLS-16 MTCC 2940 after 24 hrs; format: functional; conditions: MLS-16 MTCC 2940, 24 h; how it was run: as §1
Candida parapsilosis [28] = test: Inhibition of ergosterol biosynthesis in Candida parapsilosis MTCC 1744 assessed as mean ergosterol content at 4 ug/ml after 20 hrs by spectrophotometric analysis (Rvb=1.62 +/- 0.08 ug/ml); format: functional

- MIC (Pseudomonas aeruginosa): > 125 µg/mL
- MIC (Micrococcus luteus [2]): 15.6 µg/mL (≈ 33.9 µM)
- MIC (Staphylococcus aureus [3]): > 125 µg/mL
- MIC (Bacillus subtilis [4]): 7.8 µg/mL (≈ 17 µM)
- IC50 (Bacillus subtilis [6]): 4.4 µM
- MIC (Candida albicans [7]): 31.2 µg/mL (≈ 67.9 µM)
- MIC (Escherichia coli): > 125 µg/mL
- IC50 (Micrococcus luteus [9]): 8.2 µM
- MIC (Staphylococcus aureus [10]): > 125 µg/mL
Structure (SMILES): CCCCCCCCC(CCCCCCCCC(=O)OC)SCC(=O)NCC(=O)OC (stereo unspecified)
- MBC (Micrococcus luteus [1]): 31.2 µg/mL (≈ 67.9 µM)
- IC50 (HepG2): 29.6 µM
- MBC (Bacillus subtilis [5]): 3.9 µg/mL (≈ 8.48 µM)
- IC50 [8]: 25.2 µM
- MIC (Raoultella planticola): > 125 µg/mL
- IC50 (MDA-MB-231): 31.4 µM
- IC50 [11]: 30.8 µM

- MIC (Pseudomonas aeruginosa): > 125 µg/mL
- MIC (Micrococcus luteus [2]): > 125 µg/mL
- MIC (Staphylococcus aureus [3]): > 125 µg/mL
- MIC (Bacillus subtilis [4]): > 125 µg/mL
- MIC (Candida albicans [7]): > 125 µg/mL
- MIC (Escherichia coli): > 125 µg/mL
- MIC (Staphylococcus aureus [10]): > 125 µg/mL
Structure (SMILES): CCCCCCCCC(CCCCCCCCC(=O)OC)SCC(=O)N[C@@H](Cc1ccccc1)C(=O)OC (stereo partly specified)
- IC50 (HepG2): 33.6 µM
- IC50 [8]: 42.5 µM
- MIC (Raoultella planticola): > 125 µg/mL
- IC50 (MDA-MB-231): 38.6 µM
- IC50 [11]: 49.1 µM

- MIC (Pseudomonas aeruginosa): > 125 µg/mL
- MIC (Micrococcus luteus [2]): > 125 µg/mL
- MIC (Staphylococcus aureus [3]): > 125 µg/mL
- MIC (Bacillus subtilis [4]): > 125 µg/mL
- MIC (Candida albicans [7]): > 125 µg/mL
- MIC (Escherichia coli): > 125 µg/mL
- MIC (Staphylococcus aureus [10]): > 125 µg/mL
Structure (SMILES): CCCCCCCCC(CCCCCCCCC(=O)OC)SCC(=O)N[C@@H](CC(C)C)C(=O)OC (stereo partly specified)
- MIC (Raoultella planticola): > 125 µg/mL
- IC50 (MDA-MB-231): 152 µM
- IC50 [11]: 215 µM

- MIC (Pseudomonas aeruginosa): > 125 µg/mL
- MIC (Micrococcus luteus [2]): > 125 µg/mL
- MIC (Staphylococcus aureus [3]): > 125 µg/mL
- MIC (Bacillus subtilis [4]): > 125 µg/mL
- MIC (Candida albicans [7]): > 125 µg/mL
- MIC (Escherichia coli): > 125 µg/mL
- MIC (Staphylococcus aureus [10]): > 125 µg/mL
Structure (SMILES): CCCCCCCCC(CCCCCCCCC(=O)OC)SCC(=O)N[C@H](C(=O)OC)c1c[nH]c2ccccc12 (stereo partly specified)
- MIC (Raoultella planticola): > 125 µg/mL

- MIC (Candida albicans [12]): 31.2 µg/mL (≈ 65.9 µM)
- MIC (Pichia sporocuriosa): 15.6 µg/mL (≈ 32.9 µM)
- MIC (Pichia kudriavzevii): 15.6 µg/mL (≈ 32.9 µM)
- MIC (Candida albicans [14]): 15.6 µg/mL (≈ 32.9 µM)
- MIC (Pseudomonas aeruginosa): > 125 µg/mL
- MIC (Candida albicans [15]): 15.6 µg/mL (≈ 32.9 µM)
- MIC (Micrococcus luteus [2]): 7.8 µg/mL (≈ 16.5 µM)
- MIC (Staphylococcus aureus [3]): 15.6 µg/mL (≈ 32.9 µM)
- MIC (Bacillus subtilis [4]): 3.9 µg/mL (≈ 8.23 µM)
- MIC (Candida albicans [16]): 15.6 µg/mL (≈ 32.9 µM)
- MIC (Candida albicans [17]): 15.6 µg/mL (≈ 32.9 µM)
- MIC ([Candida] aaseri): 15.6 µg/mL (≈ 32.9 µM)
- IC50 (Bacillus subtilis [6]): 2.8 µM
- MIC (Candida albicans [19]): 7.8 µg/mL (≈ 16.5 µM)
- MIC (Candida albicans [7]): 7.8 µg/mL (≈ 16.5 µM)
- IC50 (Staphylococcus aureus [21]): 9.3 µM
- MIC (Escherichia coli): > 125 µg/mL
- IC50 (Staphylococcus aureus [22]): 3.2 µM
- MIC (Candida parapsilosis [23]): 7.8 µg/mL (≈ 16.5 µM)
- IC50 (Micrococcus luteus [9]): 4.1 µM
- MIC (Candida albicans [24]): 31.2 µg/mL (≈ 65.9 µM)
- MIC (Candida albicans [25]): 7.8 µg/mL (≈ 16.5 µM)
- MIC (Nakaseomyces glabratus): 31.2 µg/mL (≈ 65.9 µM)
- MIC (Staphylococcus aureus [10]): 7.8 µg/mL (≈ 16.5 µM)
Structure (SMILES): CCCCCCCCC(CCCCCCCCC(=O)OC)SCC(=O)N[C@@H](C)C(=O)OC (stereo partly specified)
- MFC (Candida albicans [12]): 31.2 µg/mL (≈ 65.9 µM)
- Activity (Candida parapsilosis [13]): 0.38 µg/mL
- MBC (Micrococcus luteus [1]): 7.8 µg/mL (≈ 16.5 µM)
- IC50 (HepG2): 102 µM
- MFC (Pichia sporocuriosa): 31.2 µg/mL (≈ 65.9 µM)
- MFC (Pichia kudriavzevii): 15.6 µg/mL (≈ 32.9 µM)
- MFC (Candida albicans [14]): 15.6 µg/mL (≈ 32.9 µM)
- MFC (Candida albicans [15]): 31.2 µg/mL (≈ 65.9 µM)
- MFC (Candida albicans [16]): 31.2 µg/mL (≈ 65.9 µM)
- MFC (Candida albicans [17]): 31.2 µg/mL (≈ 65.9 µM)
- MFC ([Candida] aaseri): 31.2 µg/mL (≈ 65.9 µM)
- MBC (Bacillus subtilis [5]): 7.8 µg/mL (≈ 16.5 µM)
- Activity (Candida parapsilosis [18]): 0.11 µg/mL
- MFC (Candida albicans [19]): 15.6 µg/mL (≈ 32.9 µM)
- MBC (Staphylococcus aureus [20]): 31.2 µg/mL (≈ 65.9 µM)
- IC50 [8]: 114 µM
- MFC (Candida parapsilosis [23]): 7.8 µg/mL (≈ 16.5 µM)
- MFC (Candida albicans [24]): 62.5 µg/mL (≈ 132 µM)
- MFC (Candida albicans [25]): 15.6 µg/mL (≈ 32.9 µM)
- MFC (Nakaseomyces glabratus): 31.2 µg/mL (≈ 65.9 µM)
- Activity (Candida parapsilosis [26]): 1.41 µg/mL
- MBC (Staphylococcus aureus [27]): 15.6 µg/mL (≈ 32.9 µM)
- MIC (Raoultella planticola): > 125 µg/mL
- Activity (Candida parapsilosis [28]): 0.63 µg/mL
- IC50 (MDA-MB-231): 98.7 µM
- IC50 [11]: 154 µM
